For assay [1], the system named is Aorta. The assay can be described thus: Vascular activity in KPSS precontracted Sprague-Dawley rat thoracic aorta assessed as endothelium dependent relaxation. It counts as functional, tissue-based. More on the design: Activity: concentration or dose not given beside the values. The conditions noted are these: for EC50: Rattus norvegicus, Sprague-Dawley, Thoracic aorta.

Assay [2] concerns Aorta. The assay is described as follows: Antioxidant activity in Sprague-Dawley rat thoracic aorta assessed as superoxide levels at 10 uM by lucigenin-enhanced chemiluminescence assay relative to control. It counts as functional. Summed up: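 Male Sprague-Dawley aortic rings incubated 45 min at 37 °C, pH 7.4, in Krebs-HEPES with DETCA 3 mM (inactivates SOD), NADPH 100 µM and flavonol 10 µM (DMSO 1%). Rings then moved to wells containing lucigenin 50 µM and NADPH 100 µM, and photon emission counted. Counts normalized to dry tissue weight (dried 48 h, 65 °C), expressed as % of vehicle; n = rats.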

The test system of assay [3] is Aorta. The assay is described as follows: DPPH scavenging activity in Sprague-Dawley rat thoracic aorta at 100 uM relative to control. It counts as functional. The method, boiled down: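 Cell-free DPPH radical scavenging. Flavonol in DMSO mixed 1:1 with 0.1 mM DPPH in methanol, 10 min at room temperature in the dark, absorbance read at 560 nm. Level = (A flavonol/A DPPH) × 100, as % of vehicle.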

The test system of assay [4] is Aorta. The assay can be described thus: Vasorelaxant activity against U46619-induced contraction in endothelium-intact Sprague-Dawley rat thoracic aorta. Type of assay: functional, tissue-based. Further details: Activity: scale not given: the % may be the effect or the level left. The conditions noted are these: for EC50: Rattus norvegicus, Sprague-Dawley, Thoracic aorta.

Assay [5] has as its system Aorta. The assay can be described thus: Vasorelaxant activity against U46619-induced contraction in endothelium-denuded Sprague-Dawley rat thoracic aorta. More on the design: Activity: scale not given: the % may be the effect or the level left. It counts as functional, tissue-based. The conditions noted are these: for EC50: Rattus norvegicus, Sprague-Dawley, Thoracic aorta.

The test system of assay [6] is Aorta. The assay is described as follows: Vasorelaxant activity against KCl-induced contraction in endothelium-intact Sprague-Dawley rat thoracic aorta. It counts as functional, tissue-based. Further details: Activity: scale not given: the % may be the effect or the level left. The conditions noted are these: for EC50: Rattus norvegicus, Sprague-Dawley, Thoracic aorta.

Assay [7] concerns Aorta. The assay is described as follows: Vasorelaxant activity against KCl-induced contraction in endothelium-denuded Sprague-Dawley rat thoracic aorta. Type of assay: functional, tissue-based. More on the design: Activity: scale not given: the % may be the effect or the level left. To be noted: for EC50: Rattus norvegicus, Sprague-Dawley, Thoracic aorta.
In assay [8] the test system is Aorta. The assay can be described thus: Effect on acetylcholine-induced vasorelaxation in pyrogallol exposed Sprague-Dawley rat thoracic aorta. It counts as functional, tissue-based. The conditions noted are these: for EC50: Rattus norvegicus, Sprague-Dawley, Thoracic aorta. More on the design: Activity: scale not given: the % may be the effect or the level left. The method, boiled down:
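Endothelium-intact male Sprague-Dawley aortic rings in organ baths with nifedipine 30 nM. Pretreated 20 min with pyrogallol 30 µM, alone or with flavonol 30 µM (15% DMSO/85% methanol), or vehicle. Rings precontracted with U46619 1–10 nM to about 50% of the 123 mM KCl response, then cumulative acetylcholine curves run. Relaxation given as % of precontraction; mean ± SEM, n = rats.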

Assay [9] has as its system Aorta. The assay can be described thus: Effect on acetylcholine-induced vasorelaxation in xanthine/xanthine oxidase exposed Sprague-Dawley rat thoracic aorta. Type of assay: functional, tissue-based. Further details: Activity: scale not given: the % may be the effect or the level left. The conditions noted are these: for EC50: Rattus norvegicus, Sprague-Dawley, Thoracic aorta. The method, boiled down: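 Aortic rings incubated with xanthine oxidase 0.016 U/mL for 30 min, then flavonol 30 µM for 20 min, then xanthine 100 µM for 10 min. Rings then precontracted with U46619 and cumulative acetylcholine concentration-response curves recorded. Relaxation given as % of U46619 precontraction; mean ± SEM, n = rats.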

Take `O=c1c(O)c(-c2ccc(C(F)(F)F)cc2)oc2ccccc12`: the Activity with Aorta [1] came to 6%; in the assay with Aorta [2], 85%; in the assay on Aorta [3], 90%.

`Cc1ccc(-c2oc3ccccc3c(=O)c2O)cc1`: the Activity was 13% with Aorta [1], 101% with Aorta [2] and 76% in the assay with Aorta [3].

As to `COc1ccc(-c2oc3ccccc3c(=O)c2O)cc1`, the Activity in the assay on Aorta [1] was 16%; with Aorta [2] it was 89%; in the assay with Aorta [3], 51%.

A word on the EC50: it is the concentration giving half of the maximal effect. Consider `O=c1c(O)c(-c2ccc(O)c(Br)c2)oc2ccccc12`, for which the Activity with Aorta [1] is 100%; in the assay with Aorta [2] it was 96%; in the assay with Aorta [3], 23%. The EC50 in the assay with Aorta [1] was 2.51 µM.

Consider `O=c1c(O)c(-c2ccc(O)c(O)c2)oc2ccccc12`, for which the Activity worked out at 102% with Aorta [1]; 27% with Aorta [2]; 36% in the assay with Aorta [3]; 101% in the assay with Aorta [4]; 100% with Aorta [5]; 100% in the assay with Aorta [6]. Moreover, the Activity is given as 100% in the assay with Aorta [7], 81% with Aorta [8] and 84% in the assay on Aorta [9]. Moreover, the EC50 in the assay with Aorta [1] was 5.01 µM; in the assay on Aorta [4], 1.35 µM; with Aorta [5], 3.02 µM; in the assay with Aorta [6], 5.5 µM; in the assay with Aorta [7], 6.31 µM; in the assay on Aorta [8], 0.0646 µM. The compound also gave an EC50 with Aorta [9] of 0.055 µM.

`O=c1c(O)c(-c2ccc(O)c(C(F)(F)F)c2)oc2ccccc12`: the values for the Activity in the assay with Aorta [1], with Aorta [2] and with Aorta [3] were 77%, 109% and 26%, respectively. Moreover, the EC50 in the assay with Aorta [1] is 16.6 µM.

As to `Cc1cccc(-c2oc3ccccc3c(=O)c2O)c1`, the Activity stood at 37% with Aorta [1], 85% with Aorta [2] and 80% with Aorta [3]. In the assay on Aorta [1], the EC50 is 74.1 µM.

Turning to `CC(C)(C)c1ccc(-c2oc3ccccc3c(=O)c2O)cc1`, the Activity with Aorta [1] is 10%; with Aorta [2] it was 111%; in the assay on Aorta [3], 71%.

In the case of `CC(C)(C)c1cc(-c2oc3ccccc3c(=O)c2O)ccc1O`, the Activity in the assay on Aorta [1] worked out at 38%; with Aorta [2] it was 108%; with Aorta [3], 26%. In the assay on Aorta [1], the EC50 is 4.68 µM.

As for `O=c1c(O)c(-c2cccc(C(F)(F)F)c2)oc2ccccc12`, the values for the Activity in the assay on Aorta [1], in the assay with Aorta [2] and in the assay with Aorta [3] were 23%, 80% and 89%, respectively. For the same compound, the EC50 in the assay on Aorta [1] was 115 µM.

Take `COc1cccc(-c2oc3ccccc3c(=O)c2O)c1`: the Activity with Aorta [1] stood at 79%; with Aorta [2], 74%; with Aorta [3], 71%; in the assay with Aorta [4], 101%; in the assay with Aorta [5], 93%; in the assay with Aorta [6], 87%. For the same compound, the Activity with Aorta [7] amounted to 86%. The concentration giving a half-maximal response (EC50) was 7.08 µM with Aorta [1]; 3.02 µM in the assay on Aorta [4]; 3.72 µM in the assay on Aorta [5]; 7.76 µM with Aorta [6]; 8.91 µM in the assay with Aorta [7].

Take `O=c1c(O)c(-c2ccccc2)oc2ccccc12` [FLAVONOL]: the Activity with Aorta [1] was 91%; with Aorta [2] it was 70%; in the assay on Aorta [3], 83%. Further, in the assay on Aorta [1], the EC50 was 7.59 µM.

Turning to `O=c1c(O)c(-c2ccc(Cl)cc2)oc2ccccc12`, the Activity in the assay on Aorta [1] came out at 37%; in the assay with Aorta [2], 100%; with Aorta [3], 93%. The concentration for a half-maximal effect (EC50) in the assay with Aorta [1] was 8.13 µM.

With `O=c1c(O)c(-c2cccc(Cl)c2)oc2ccccc12`, the Activity is 53% with Aorta [1], 75% in the assay on Aorta [2] and 87% in the assay with Aorta [3]. For the same compound, the EC50 in the assay on Aorta [1] is 6.76 µM.

As for `Cc1cc(-c2oc3ccccc3c(=O)c2O)ccc1O`, the Activity in the assay with Aorta [1] is 98%; in the assay on Aorta [2], 105%; in the assay with Aorta [3], 25%. The EC50 in the assay on Aorta [1] was 4.37 µM.

`O=c1c(O)c(-c2cccc(O)c2)oc2ccccc12`: the Activity in the assay on Aorta [1] stood at 98%; in the assay with Aorta [2], 78%; in the assay with Aorta [3], 87%. For the same compound, the EC50 in the assay on Aorta [1] was 3.24 µM.

As for `O=c1c(O)c(-c2ccc(O)cc2)oc2ccccc12`, the Activity with Aorta [1] is 99%; with Aorta [2], 74%; in the assay on Aorta [3] it was 32%; with Aorta [4] it was 100%; in the assay on Aorta [5], 102%; in the assay with Aorta [6], 95%. Also, the Activity in the assay on Aorta [7] is listed as 92%. Besides, the concentration for a half-maximal effect (EC50) is 4.68 µM in the assay on Aorta [1]; 1.66 µM in the assay on Aorta [4]; 3.16 µM in the assay on Aorta [5]; 5.13 µM in the assay on Aorta [6]; 5.5 µM in the assay with Aorta [7].

With `COc1cc(-c2oc3ccccc3c(=O)c2O)ccc1O`, the Activity with Aorta [1] came to 98%; in the assay on Aorta [2], 106%; with Aorta [3] it was 24%; in the assay on Aorta [4] it was 101%; with Aorta [5], 100%; in the assay with Aorta [6] it was 100%. Besides, the Activity in the assay on Aorta [7] came to 93%; in the assay on Aorta [8], 42%; in the assay with Aorta [9], 62%. Besides, the EC50 with Aorta [1] was 4.47 µM; with Aorta [4], 0.871 µM; with Aorta [5], 1.66 µM; with Aorta [6] it was 4.79 µM; in the assay on Aorta [7], 5.62 µM; in the assay with Aorta [8], 0.275 µM. Also, it took 0.0891 µM to reach a half-maximal effect in the assay with Aorta [9] (EC50).

Source of the values: ChEMBL document CHEMBL1143101, “Understanding the cardioprotective effects of flavonols: discovery of relaxant flavonols without antioxidant activity” (J Med Chem, 2008).
